Measurements: ChEMBL document CHEMBL1127494, “New hexahydroxybiphenyl derivatives as inhibitors of protein kinase C” (J Med Chem, 1994)
Values joined by “and” are separate entries in the source; they are usually repeats but may differ in a detail not shown here. Identical values can stand only once.

Experiments:
Protein kinase C (PKC) [1] = experiment: Inhibitory activity against protein kinase C of rat brain
How it was run: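 PKC purified from rat brain. The read-out was 32P transfer from 30 μM [γ-32P]ATP to histone IIIS (200 μg/mL) in 20 mM Hepes pH 7.5 with phosphatidylserine, 10 mM MgCl2, 100 μM CaCl2 and 47.5 μM EGTA, run 10 min at 30 °C. Reactions were TCA-precipitated, filtered and scintillation-counted. Lipid-independent activity was subtracted, and test levels were 4, 43 and 218 μM.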

[2] = Inhibition of c-AMP dependent kinase (PKA) catalytic subunit; parameters: species or system Bos taurus
Protein kinase C (PKC) [3] = experiment: Displacement of [3H]PDBU from protein kinase C; format: protein assay, Rattus norvegicus
[4] = biological target: Protein kinase C gamma type (Homo sapiens, UniProt P05129); experiment: Inhibition of protein kinase C gamma
How it was run: (§1)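 Recombinant human enzyme expressed by baculovirus in SF9 cells, then partially purified by homogenizing the pellet in Tris pH 8 detergent buffer, spinning, and running a DEAE column with a 0–500 mM NaCl gradient, with the peak pooled. The reaction was [γ-32P]ATP (30 μM) incorporation into histone IIIS (200 μg/mL) with phosphatidylserine, Ca2+/EGTA and Mg2+ in Hepes pH 7.5, run 10 min at 30 °C. It was stopped with TCA and counted on filters. No-lipid background was subtracted, and compounds were tested at 4, 43 and 218 μM.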

[5] = biological target: Protein kinase C alpha type (Homo sapiens, UniProt P17252); experiment: Inhibition of protein kinase C alpha
[6] = biological target: Protein kinase C delta type (Homo sapiens, UniProt Q05655); experiment: Inhibition of protein kinase C delta; how it was run: as §1
Sequence of Protein kinase C delta type (Q05655 whole entry): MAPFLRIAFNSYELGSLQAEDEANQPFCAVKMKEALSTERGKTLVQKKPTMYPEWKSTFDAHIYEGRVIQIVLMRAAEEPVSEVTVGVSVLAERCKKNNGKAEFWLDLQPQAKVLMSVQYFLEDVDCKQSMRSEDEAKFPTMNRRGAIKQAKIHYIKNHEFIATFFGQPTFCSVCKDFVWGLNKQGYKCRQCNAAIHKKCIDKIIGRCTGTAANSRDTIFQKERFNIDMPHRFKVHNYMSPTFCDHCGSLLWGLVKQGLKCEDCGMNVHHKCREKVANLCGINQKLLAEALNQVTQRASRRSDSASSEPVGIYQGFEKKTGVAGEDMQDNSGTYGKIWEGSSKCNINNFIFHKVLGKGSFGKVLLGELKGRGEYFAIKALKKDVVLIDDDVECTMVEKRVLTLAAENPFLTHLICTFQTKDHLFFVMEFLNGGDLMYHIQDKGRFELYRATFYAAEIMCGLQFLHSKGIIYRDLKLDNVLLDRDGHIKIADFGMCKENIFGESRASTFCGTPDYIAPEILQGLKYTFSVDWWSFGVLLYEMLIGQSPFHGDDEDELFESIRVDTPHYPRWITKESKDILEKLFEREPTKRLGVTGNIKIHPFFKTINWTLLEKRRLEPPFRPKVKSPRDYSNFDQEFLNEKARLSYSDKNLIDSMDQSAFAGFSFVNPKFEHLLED

Compound	IC50 (Protein kinase C (PKC) [1])	IC50 [2]	IC50 (Protein kinase C (PKC) [3]) [µM]	further results
O=C(O[C@@H]1O[C@@H]2COC(=O)c3cc(O)c(O)c(O)c3-c3c(cc(O)c(O)c3O)C(=O)O[C@H]([C@H]1OC(=O)c1cc(O)c(O)c(O)c1)[C@@H]2OC(=O)c1cc(O)c(O)c(O)c1)c1cc(O)c(O)c(O)c1 [PUNICAFOLIN]	4 µM	> 218 µM	< 50	–
COc1cc2c(c(OC)c1OC)-c1c(cc(OC)c(OC)c1OC)COC2	> 218 µM	–	–	–
BrCc1cc(OCc2ccccc2)c(OCc2ccccc2)c(OCc2ccccc2)c1-c1c(CBr)cc(OCc2ccccc2)c(OCc2ccccc2)c1OCc1ccccc1	103 µM	–	–	–
COCc1cc(O)c(O)c(O)c1-c1c(COC)cc(O)c(O)c1O	98 µM	> 218 µM	–	IC50 [4]: 50 µM; IC50 [5]: 43 µM
CCOC(=O)c1cc(OCc2ccccc2)c(OCc2ccccc2)c(OCc2ccccc2)c1-c1c(C(=O)OCC)cc(OCc2ccccc2)c(OCc2ccccc2)c1OCc1ccccc1	50 µM and 96 µM and 75 µM	19 µM	> 272	–
COc1c(OCc2ccccc2)c(OCc2ccccc2)cc2c1-c1c(cc(OCc3ccccc3)c(OCc3ccccc3)c1OC)C[N+]1(C2)Cc2cc(OCc3ccccc3)c(OCc3ccccc3)c(OC)c2-c2c(cc(OCc3ccccc3)c(OCc3ccccc3)c2OC)C1	87 µM	15 µM	> 272	–
O=C(O[C@@H]1OC2COC(=O)c3cc(O)c(O)c(O)c3-c3c(cc(O)c(O)c3O)C(=O)OC2C2OC(=O)c3cc(O)c(O)c(O)c3-c3c(cc(O)c(O)c3O)C(=O)OC21)c1cc(O)c(O)c(O)c1 (stereo not given in full)	3 µM	> 218 µM	< 50	–
CCCCCCCCCCCCC/C=C/[C@@H](O)[C@@H](N)CO [SPHINGOSINE]	40 µM	–	23	–
c1ccc(COc2cc3c(c(OCc4ccccc4)c2OCc2ccccc2)-c2c(cc(OCc4ccccc4)c(OCc4ccccc4)c2OCc2ccccc2)C[N+]2(C3)Cc3cc(OCc4ccccc4)c(OCc4ccccc4)c(OCc4ccccc4)c3-c3c(cc(OCc4ccccc4)c(OCc4ccccc4)c3OCc3ccccc3)C2)cc1	131 µM	–	–	–
COC(=O)c1cc(OCc2ccccc2)c(OCc2ccccc2)c(OCc2ccccc2)c1-c1c(C(=O)OC)cc(OCc2ccccc2)c(OCc2ccccc2)c1OCc1ccccc1	180 µM and 131 µM and > 218 µM	–	–	–
COc1c(OCc2ccccc2)c(OCc2ccccc2)cc(CO)c1-c1c(CO)cc(OCc2ccccc2)c(OCc2ccccc2)c1OC	> 218 µM	–	–	–
O=Cc1cc(OCc2ccccc2)c(OCc2ccccc2)c(OCc2ccccc2)c1-c1c(C=O)cc(OCc2ccccc2)c(OCc2ccccc2)c1OCc1ccccc1	131 µM	–	–	–
Oc1cc2c(c(O)c1O)-c1c(cc(O)c(O)c1O)COC2	32 µM and 28 µM and 43 µM	31 µM and 29 µM and > 218 µM	54	IC50 [4]: 34 µM and 30 µM; IC50 [5]: 37 µM; IC50 [6]: 42 µM and 44 µM
O=C(O[C@@H]1O[C@@H]2COC(=O)c3cc(O)c(O)c(O)c3-c3c(cc(O)c(O)c3O)C(=O)O[C@H]([C@H]1O)[C@@H]2O)c1cc(O)c(O)c(O)c1 [CORILAGIN]	20 µM	–	–	–
O=C1OCC2O[C@@H](O)C3OC(=O)c4cc(O)c(O)c(O)c4-c4c(cc(O)c(O)c4O)C(=O)OC3C2OC(=O)c2cc(O)c(O)c(O)c2-c2c1cc(O)c(O)c2O (stereo not given in full)	4 µM	> 218 µM	< 50	–
OCc1cc(OCc2ccccc2)c(OCc2ccccc2)c(O)c1-c1c(CO)cc(OCc2ccccc2)c(OCc2ccccc2)c1O	> 218 µM	–	–	–
CCOC(=O)c1cc(O)c(O)c(O)c1-c1c(C(=O)OCC)cc(O)c(O)c1O	> 218 µM	–	–	–
COC(=O)c1cc(OCc2ccccc2)c(OCc2ccccc2)c(OC)c1-c1c(C(=O)OC)cc(OCc2ccccc2)c(OCc2ccccc2)c1OC	97 µM	–	–	–
OCc1cc(OCc2ccccc2)c(OCc2ccccc2)c(OCc2ccccc2)c1-c1c(CO)cc(OCc2ccccc2)c(OCc2ccccc2)c1OCc1ccccc1	70 µM and 55 µM and 88 µM	21 µM	> 272	–
COC(=O)c1cc(O)c(O)c(O)c1-c1c(C(=O)OC)cc(O)c(O)c1O	> 218 µM	–	–	–
COc1c(OCc2ccccc2)c(OCc2ccccc2)cc(CBr)c1-c1c(CBr)cc(OCc2ccccc2)c(OCc2ccccc2)c1OC	> 218 µM	–	–	–
c1ccc(COc2cc3c(c(OCc4ccccc4)c2OCc2ccccc2)-c2c(cc(OCc4ccccc4)c(OCc4ccccc4)c2OCc2ccccc2)COC3)cc1	180 µM	–	–	–
CCOC(=O)c1cc(OCc2ccccc2)c(OCc2ccccc2)c(OC)c1-c1c(C(=O)OCC)cc(OCc2ccccc2)c(OCc2ccccc2)c1OC	94 µM	–	–	–
COc1c(OCc2ccccc2)c(OCc2ccccc2)cc(C=O)c1-c1c(C=O)cc(OCc2ccccc2)c(OCc2ccccc2)c1OC	> 218 µM	–	–	–
